This is an account of results in paper PMC3397136 (Amino Acids, 2011).

Values joined by “and” are separate entries in the source; they are usually repeats but may differ in a detail not shown here. Equal entries are not always repeated. Where two headings read alike, the source gives them in different places. Positions of bridges follow the written chain, without caps; N, C: chain ends. No end group written: not given here. Bounds are passed on as bounds.

Assay [1] deals with strips of rat uterus. The settings on record: cited from earlier work.
Assay [2] relates to arterial blood pressure (pressor response to AVP). Conditions: cited from earlier work.
Assay [3] relates to conscious male rats (antidiuresis). Conditions: cited from earlier work; for Antidiuretic IU/mg (200 min): 200 min level; for Antidiuretic IU/mg 60 min: threshold level 60 min; for Antidiuretic IU/mg: single value, ref Lebl (1987).
Assay [4] deals with strips of rat uterus. The assay is classed as cell-based. The settings on record: for anti-oxytocic potency, times less potent than the mother compound III: in vitro uterus test. In outline:
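Wistar rats were brought into estrus by estrogen injection 48 h before use. After decapitation, uterine horns were cut longitudinally and mounted in an organ bath without Mg2+, and isometric contraction height was recorded. Oxytocin standard, with or without test compound, or test compound alone was dosed cumulatively in doubling concentrations at 1 min intervals until maximal response. Results are agonist IU/mg or antagonist pA2, using uteri from 3–5 rats, mean ± SEM.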

The test system of assay [5] is arterial blood pressure (pressor response to AVP). The assay is described as follows: vasopressor test in phenoxybenzamine-treated male rats under urethane anesthesia. The format is in vivo, rat. The settings on record: for Pressor pA2 (antagonist) / pressor activity (in words): rat; for Pressor pA2 (antagonist): i.v., antagonist 1 min before AVP; for Pressor IU/mg or pA2 (0 = no activity): 0 means no activity up to the dose of 0.15 mg/kg of experimental animal; for pressor activity (in words): in vivo. In outline: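 Male Wistar rats were pretreated with phenoxybenzamine and anesthetized with urethane, and arterial blood pressure was recorded. AVP standard was given as single femoral-vein injections to build dose–response curves with and without antagonist, which was given 1 min earlier. Results are IU/mg for agonists or pA2 for antagonists, with distribution volume taken as 67 ml/kg. Inactivity means no response up to 0.15 mg/kg. 3–5 experiments, mean ± SEM.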

In assay [6] the test system is conscious male rats (antidiuresis). The assay can be described thus: antidiuretic test on conscious male rats. The assay is classed as in vivo, rat. The settings on record: for antidiuretic activity (in words): rat, in vivo; for Antidiuretic IU/mg: single value given, no level given; for Antidiuretic IU/mg (200 min): level t1/2 200 min (in parentheses); for Antidiuretic IU/mg (200 min) / Antidiuretic IU/mg 60 min: s.c., AVP taken as 465 IU/mg; for Antidiuretic IU/mg 60 min: threshold level t1/2 60 min. In outline: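 Fasted (16 h) conscious male Wistar rats given a tap-water load of 4% body weight by stomach catheter. Test compound or saline was then injected s.c. (0.001–100 nmol/kg), and urine was collected for 5 h in metabolic cages. The half-excretion time t1/2 was plotted against dose. […] Groups were 4–5 rats, with 2–3 independent days per dose.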

[7] abbreviates: rat uterus strips, no Mg2+, average ± SEM, n = 3–5.
The mark [8] stands for this setting: ref Melin et al. (1986), Manning et al. (1995).

On to [Cpa^1,Acc^2]AVP, for which, in assay [1] (ref Jastrzębska et al. (2003)), the “Uterotonic in vitro no Mg2+ pA2” value was 7.33.

Consider [Acc^2,Val^4]AVP, for which the “Uterotonic in vitro no Mg2+ pA2” value in assay [1] (ref Kowalczyk et al. (2004)) was “pA2 = 6.9”. In addition, the “Pressor IU/mg” value in assay [2] (ref Kowalczyk et al. (2004)) is recorded as 0.9 ± 0.30 IU/mg. Besides, in assay [3] (ref Kowalczyk et al. (2004)), the “Antidiuretic IU/mg (200 min)” value is 23,000 IU/mg and the “Antidiuretic IU/mg 60 min” value is given as 2,300 IU/mg.

As to [Mpa^1,cis-Apc^2]OT [XIII], the “Uterotonic in vitro no Mg2+ pA2 (anti-oxytocic)” value in assay [4] (setting [7]) is reported as “pA2 = 8.11 + 0.18”. Also, the “Uterotonic in vitro no Mg2+ pA2 (anti-oxytocic)” value in assay [4] (rat uterus strips, no Mg2+, average ± SEM, n = 3–5, listed as [Mpa^1,cis-Apc^2]OT) came out at 8.11. Further, the “Pressor pA2 (antagonist)” value in assay [5] is reported as “pA2 ~ 6.0”. Also, in assay [6], the “antidiuretic activity (in words)” value is “inactive” and the “Antidiuretic IU/mg” value was 0 IU/mg.

t-Bba[cis-Apc^2,Val^4]AVP [IX]: the “Uterotonic in vitro no Mg2+ IU/mg (agonist)” value in assay [4] (setting [7]) is 10.1 ± 3.8 IU/mg and 10.1 + 3.8 IU/mg. In assay [5], the “Pressor IU/mg or pA2 (0 = no activity)” value is recorded as 0 and the “pressor activity (in words)” value is “eliminated its effect on blood pressure”. Also, in assay [6], the “Antidiuretic IU/mg (200 min)” value is less than 0.5 IU/mg and the “Antidiuretic IU/mg 60 min” value is recorded as less than 0.01 IU/mg.

Turning to [Mpa^1,cis-Apc^2,D-Arg^8]VP [VI], the “Pressor pA2 (antagonist)” value in assay [5] is listed as “pA2 ~ 7.1”. In addition, in assay [6], the “Antidiuretic IU/mg (200 min)” value is 1,000 IU/mg and the “Antidiuretic IU/mg 60 min” value turned out to be 5 IU/mg.

Regarding Aca[cis-Apc^2,Val^4]AVP [VIII], in assay [5], the “Pressor IU/mg or pA2 (0 = no activity)” value was 0 and the “pressor activity (in words)” value is on record as “eliminated its effect on blood pressure”. In assay [6], the “Antidiuretic IU/mg (200 min)” value was less than 0.5 IU/mg and the “Antidiuretic IU/mg 60 min” value is less than 0.01 IU/mg.

Consider [cis-Apc^2,D-Arg^8]VP, for which, in assay [5], the “Pressor pA2 (antagonist)” value is on record as “pA2 ~ 7.1”. In assay [6], the “Antidiuretic IU/mg (200 min)” value amounted to 200 IU/mg, the “antidiuretic activity (in words)” value was “negligible” and the “Antidiuretic IU/mg 60 min” value amounted to 1 IU/mg. In addition, the “antidiuretic potency relative to AVP” value in assay [6] (t1/2 level of 200 min) is “about 43%”.

Turning to [Acc^2]AVP, the “Uterotonic in vitro no Mg2+ pA2” value in assay [1] (ref Jastrzębska et al. (2003)) is recorded as “pA2 ~ 5.6”. In addition, the “Pressor IU/mg” value in assay [2] (ref Jastrzębska et al. (2003)) is listed as 56.6 IU/mg. Besides, in assay [3] (ref Jastrzębska et al. (2003)), the “Antidiuretic IU/mg (200 min)” value is on record as ~9,300 IU/mg and the “Antidiuretic IU/mg 60 min” value is given as 750–900 IU/mg.

As for d[D-Tyr(Et)^2,Thr^4]OVT [Atosiban], in assay [1] (setting [8]), the “Uterotonic in vitro no Mg2+ pA2” value was 7.71 and 7.71 ± 0.05. For the same substance, the “Pressor pA2” value in assay [2] (setting [8]) was “pA2 = 6.14 ± 0.02”. For the same substance, the “Antidiuretic pA2” value in assay [3] (setting [8]) is “pA2 = 5.9”.

As for Hba[cis-Apc^2,Val^4]AVP [X], the “anti-oxytocic potency, times less potent than the mother compound III” value in assay [4] is on record as “about 4 times”. Moreover, in assay [6], the “Antidiuretic IU/mg (200 min)” value is less than 0.5 IU/mg and the “Antidiuretic IU/mg 60 min” value is listed as less than 0.01 IU/mg.

Regarding “arginine vasopressin (CYFQNCPRG-NH2; disulfide 1-6; UniProt P01185 20-28, looked up) [AVP]”, the “Uterotonic in vitro no Mg2+ IU/mg” value in assay [1] (ref Lebl (1987)) is listed as 17 IU/mg. Also, the “Pressor IU/mg” value in assay [2] (ref Lebl (1987)) was 412 IU/mg. In assay [3], the “Antidiuretic IU/mg” value was 465 IU/mg.

On to [Cpa^1,cis-Apc^2]OT [XIV], for which the “Uterotonic in vitro no Mg2+ pA2 (anti-oxytocic)” value in assay [4] (setting [7]) is on record as “pA2 = 7.97 + 0.24”. Further, the “Pressor pA2 (antagonist)” value in assay [5] was “pA2 ~ 6.73”.

For [Mpa^1,Acc^2]AVP, the “Uterotonic in vitro no Mg2+ pA2” value in assay [1] (ref Kowalczyk et al. (2004)) is roughly 5.6. Moreover, the “Uterotonic in vitro no Mg2+ IU/mg” value in assay [1] (value in parentheses, ref Kowalczyk et al. (2004)) is reported as 0.7 IU/mg. In addition, in assay [2] (ref Kowalczyk et al. (2004)), the “Pressor IU/mg” value was 17.2 ± 0.8 IU/mg. In assay [3] (ref Kowalczyk et al. (2004)), the “Antidiuretic IU/mg (200 min)” value is 50,000 IU/mg and the “Antidiuretic IU/mg 60 min” value is given as 4,500 IU/mg.

Turning to [Cpa^1,cis-Apc^2]AVP [VII], in assay [4] (setting [7]), the “Uterotonic in vitro no Mg2+ pA2 (anti-oxytocic)” value was “pA2 = 7.85 + 0.14”. Besides, in assay [5], the “Pressor pA2 (antagonist)” value was “pA2 ~ 6.2”; the “pressor activity (in words)” value is “weak and low antagonistic activity”. Further, in assay [6], the “Antidiuretic IU/mg (200 min)” value stood at 1 IU/mg, the “antidiuretic activity (in words)” value was “negligible” and the “Antidiuretic IU/mg 60 min” value is 0.05 IU/mg.

Regarding [Mpa^1]OT, the “Uterotonic in vitro no Mg2+ IU/mg” value in assay [1] (ref Lebl (1987)) was 803 IU/mg. In assay [2] (ref Lebl (1987)), the “Pressor IU/mg” value is 1.44 IU/mg. Moreover, the “Antidiuretic IU/mg” value in assay [3] is 19 IU/mg.

[cis-Apc^2]OT [XII]: in assay [4] (setting [7]), the “Uterotonic in vitro no Mg2+ pA2 (anti-oxytocic)” value is listed as “pA2 = 7.89 + 0.07”. Also, in assay [5], the “Pressor pA2 (antagonist)” value is on record as “pA2 ~ 5.75” and the “pressor activity (in words)” value is “weak”.

As for oxytocin [OT], the “Uterotonic in vitro no Mg2+ IU/mg” value in assay [1] (ref Lebl (1987)) was 450 IU/mg. In assay [2] (ref Lebl (1987)), the “Pressor IU/mg” value was 5 IU/mg. Also, the “Antidiuretic IU/mg” value in assay [3] is on record as 5 IU/mg.

On to Aba[cis-Apc^2,Val^4]AVP [XI], for which, in assay [4], the “anti-oxytocic potency, times less potent than the mother compound III” value is on record as roughly 10 times. In assay [5], the “Pressor IU/mg or pA2 (0 = no activity)” value turned out to be 0 and the “pressor activity (in words)” value was “eliminated its effect on blood pressure”. In addition, the “Antidiuretic IU/mg” value in assay [6] amounted to 0 IU/mg.
